Among the data in ChEMBL document CHEMBL1153954, “Promiscuous aggregate-based inhibitors promote enzyme unfolding” (J Med Chem, 2009) are Activity values, retold here.

The assay addresses AmpC (Escherichia coli) (UniProt Q83TT7). The assay can be described thus: Inhibition of Escherichia coli AmpC assessed as induction of protein unfolding measured by trypsin mediated degradation of compound-AmpC enzyme complex at 250 uM after 15 mins by gel electrophoresis. The method, boiled down: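 AmpC β-lactamase (0.5 μM) in 50 mM KPi, pH 7.0, with or without aggregator at 250 μM (1% DMSO final). Trypsin (0.01 or 0.025 mg/mL) added after 5 min. Digestion ran at room temperature for 0 min to 4 h. Samples were boiled 2 min in DTT-containing loading buffer, run on SDS-PAGE, and the β-lactamase band was scored against compound-free enzyme.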

Structures are written as SMILES. Activity calls are given as the source filed them. The calls are words filed in the database; no cut-off is given here.

AmpC (Escherichia coli), sequence (Q83TT7 as listed by the source): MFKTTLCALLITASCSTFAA

For the molecule `O=S(=O)(O)c1cc(O)c(/N=N/c2ccc3ccccc3c2O)c2ccccc12`, the outcome was Active.

As to `Nc1c(/N=N/c2ccc(-c3ccc(/N=N/c4cc(S(=O)(=O)O)c5ccccc5c4N)cc3)cc2)cc(S(=O)(=O)O)c2ccccc12`, the outcome was Active.
